Data taken from ChEMBL document CHEMBL4346672, “Antimicrobial and KPC/AmpC inhibitory activity of functionalized benzosiloxaboroles” (Eur J Med Chem, 2019).
In brackets after ≈: the same amount, converted by molar mass.

Columns and labels:
Format in all cases: functional
Pichia kudriavzevii [1] = assay: Antifungal activity against Candida krusei ATCC 6258 assessed as diameter of zone inhibition at 0.025 mg incubated for 24 hrs by disc diffusion method; conditions: ATCC 6258, 24 h, read-out: DIZ
Method in brief: (§1)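 Disc diffusion on Mueller-Hinton II agar with 2% glucose and 0.5 mg/L methylene blue. Compounds were dissolved in DMSO. Yeasts were subcultured on Sabouraud dextrose agar for 24–48 h at 30 °C before testing. Plates were incubated at 35 °C for 24 h.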

Saccharomyces cerevisiae [2] = assay: Antifungal activity against Saccharomyces cerevisiae ATCC 9763 diameter of zone inhibition at 0.025 mg incubated for 24 hrs by disc diffusion method; conditions: ATCC 9763, 24 h, read-out: DIZ; method in brief: as §1
[3] = test system: Meyerozyma guilliermondii; assay: Antifungal activity against Candida guilliermondii IBA 155 assessed as decrease in fungal cell growth incubated for 24 hrs by E-test; conditions: IBA 155, 24 h
Method in brief: (§2)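 Yeasts were first subcultured on Sabouraud dextrose agar at 30 °C for 24–48 h. […] The MIC was recorded per Etest recommendations, which covers cases where macro-colonies persist inside the ellipse.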

Candida parapsilosis [4] = assay: Antifungal activity against Candida parapsilosis ATCC 22019 assessed as diameter of zone inhibition at 0.025 mg incubated for 24 hrs by disc diffusion method; conditions: Lodderomyces parapsilosis, ATCC 22019, 24 h; read-out: DIZ; method in brief: as §1
Candida parapsilosis [5] = assay: Antifungal activity against Candida parapsilosis ATCC 22019 assessed as decrease in fungal cell growth incubated for 24 hrs by E-test; conditions: Lodderomyces parapsilosis, ATCC 22019, 24 h; method in brief: as §2
Pichia kudriavzevii [6] = assay: Antifungal activity against Candida krusei ATCC 6258 assessed as decrease in fungal cell growth incubated for 24 hrs by E-test; conditions: ATCC 6258, 24 h; method in brief: as §2
Saccharomyces cerevisiae [7] = assay: Antifungal activity against Saccharomyces cerevisiae ATCC 9763 assessed as decrease in fungal cell growth incubated for 24 hrs by E-test; conditions: ATCC 9763, 24 h
Method in brief: (§3)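 Yeast strains were stored at -80 °C and subcultured twice on Sabouraud dextrose agar for 24–48 h at 30 °C before testing.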

Candida tropicalis [8] = assay: Antifungal activity against Candida tropicalis IBA 171 assessed as decrease in fungal cell growth incubated for 24 hrs by E-test; conditions: IBA 171, 24 h; method in brief: as §2
[9] = test system: Meyerozyma guilliermondii; assay: Antifungal activity against Candida guilliermondii IBA 155 assessed as diameter of zone inhibition at 0.025 mg incubated for 24 hrs by disc diffusion method; conditions: IBA 155, 24 h, read-out: DIZ; method in brief: as §1
Candida tropicalis [10] = assay: Antifungal activity against Candida tropicalis IBA 171 assessed as diameter of zone inhibition at 0.025 mg incubated for 24 hrs by disc diffusion method; conditions: IBA 171, 24 h, read-out: DIZ; method in brief: as §1
Candida albicans [11] = assay: Antifungal activity against Candida albicans ATCC 90028 assessed as decrease in fungal cell growth incubated for 24 hrs by E-test; conditions: ATCC 90028, 24 h; method in brief: as §3
Candida albicans [12] = assay: Antifungal activity against Candida albicans ATCC 90028 assessed as diameter of zone inhibition at 0.025 mg incubated for 24 hrs by disc diffusion method; conditions: ATCC 90028, 24 h, read-out: DIZ; method in brief: as §1

Q: What does the source list for `OC(Cn1cncn1)(Cn1cncn1)c1ccc(F)cc1F` [FLUCONAZOLE]?
A: zone of inhibition at 25 µg/disc (Pichia kudriavzevii [1]): 16 mm; zone of inhibition at 25 µg/disc (Saccharomyces cerevisiae [2]): 12 mm; MIC [3]: 0.75 µg/mL (≈ 2.45 µM); zone of inhibition at 25 µg/disc (Candida parapsilosis [4]): 32 mm; MIC (Candida parapsilosis [5]): 2 µg/mL (≈ 6.53 µM); MIC (Pichia kudriavzevii [6]): 64 µg/mL (≈ 209 µM); MIC (Saccharomyces cerevisiae [7]): 16 µg/mL (≈ 52.2 µM); MIC (Candida tropicalis [8]): 0.38 µg/mL (≈ 1.24 µM); zone of inhibition at 25 µg/disc [9]: 40 mm; zone of inhibition at 25 µg/disc (Candida tropicalis [10]): 39 mm; MIC (Candida albicans [11]): 1 µg/mL (≈ 3.27 µM); zone of inhibition at 25 µg/disc (Candida albicans [12]): 43 mm
